# Results collected from several papers.
# Each line is one published result; the experiments were not run side by side.
# Target: Serine/threonine-protein kinase MARK2 (MARK2, Homo sapiens, UniProt Q7KZI7)
SMILES,effect on,action,technique,tested at,endpoint,value
C#Cc1n[nH]c2c(-c3cn([C@@H](C)c4ccccc4)c(=O)[nH]c3=O)cc(F)cc12,enzyme activity,inhibitor,,0.1 µM,inhibition,2%
CC(C)(C)c1cc(C=C(C#N)C#N)cc(Br)c1O,enzyme activity,inhibitor,,0.5 µM,remaining activity,81.6%
Nc1ncc(-c2nc(N3CCOCC3)nc(N3CCOCC3)n2)c(C(F)F)n1,binding,,competition with immobilised ligand,10 µM,remaining binding,77%
C#Cc1n[nH]c2c(-c3cn(C(C)c4ccccn4)c(=O)[nH]c3=O)cc(F)cc12 (stereo not shown),enzyme activity,inhibitor,,1 µM,inhibition,5.8%
COc1ncccc1-c1cnn2ccc(N3CCN(C(=O)OC(C)C)CC3)nc12,binding,,competition with immobilised ligand,1 µM,remaining binding,80%
O=c1[nH]c2ccccc2n1C1CCN(Cc2ccc(-c3[nH]c4cc5ncnc5cc4nc3-c3ccccc3)cc2)CC1,cell-free assay,,,0.5 µM,remaining signal,92.2%
Cn1cc(-c2cc(F)cc(N3CCn4c(cc5c4CCCC5)C3=O)c2CO)cc(Nc2ccc(N3CCN(C4COC4)CC3)cn2)c1=O,enzyme activity,inhibitor,,0.1 µM,inhibition,14%
Cc1nn(C)cc1-c1nc2c(N3CCN(Cc4ccc(Cl)cc4)CC3)c(Cl)cnc2[nH]1,binding,,competition with immobilised ligand,1 µM,remaining binding,93%
Cn1cc(-c2cccc(N3CCc4c(sc5c4CC(C)(C)C5)C3=O)c2CO)cc(Nc2ccncn2)c1=O,enzyme activity,inhibitor,,1 µM,inhibition,10%
Cn1cncc1[C@](O)(COc1ccc(C#N)cc1-c1ccc(OC(F)(F)F)cc1)c1ccc(C#N)cc1,cell-free assay,,competition with immobilised ligand,1 µM,remaining binding,95%
